Assays:
Type in all cases: cell-based
[1] = system: Cellular tumor antigen p53 (Homo sapiens), P04637 [Y220C]; assay: Activation of p53 Y220C mutant in human NUGC3 cells assessed as change in XRCC5 mRNA level at 60 uM after 18 hrs by RT-PCR method relative to control
Method in brief: (§1)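 p53 signalling qPCR array covering 84 p53 pathway genes. Cells were exposed for 18 h, and compound and control wells both held 0.5% DMSO. Total RNA was extracted and purified. Fold-changes were calculated by the ΔΔCt method against the untreated sample, with β2-microglobulin (B2M) as the housekeeping gene. Each cell line was run in two independent biological replicates.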

[2] = system: Cellular tumor antigen p53 (Homo sapiens), P04637 [Y220C]; assay: Activation of p53 Y220C mutant in human NUGC3 cells assessed as change in CDKN1A mRNA level at 60 uM after 18 hrs by RT-PCR method relative to control
Method in brief: (§2)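 p53 signalling qPCR array covering 84 genes. Cells were exposed for 18 h, with 0.5% DMSO in both compound and control samples. Total RNA was extracted and purified. Fold-changes were calculated by ΔΔCt using β2-microglobulin (B2M) as the housekeeping gene. Two independent biological replicates were run per cell line.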

[3] = system: Cellular tumor antigen p53 (Homo sapiens), P04637 [Y220C]; assay: Activation of p53 Y220C mutant in human NUGC3 cells assessed as change in MCL1 mRNA level at 60 uM after 18 hrs by RT-PCR method relative to control; method in brief: as §1
[4] = target: T1, Cellular tumor antigen p53 (Homo sapiens, UniProt P04637); assay: Activation of p53 in human NUGC4 cells assessed as change in RELA mRNA level at 60 uM after 18 hrs by RT-PCR method relative to control; conditions: read-out: FC
[5] = target: T1, Cellular tumor antigen p53; assay: Activation of p53 in human NUGC4 cells assessed as change in BID mRNA level at 60 uM after 18 hrs by RT-PCR method relative to control; conditions: read-out: FC; method in brief: as §1
[6] = target: T1, Cellular tumor antigen p53; assay: Activation of p53 in human NUGC4 cells assessed as change in BBC3 mRNA level at 60 uM after 18 hrs by RT-PCR method relative to control; conditions: read-out: FC; method in brief: as §1
[7] = system: Cellular tumor antigen p53 (Homo sapiens), P04637 [Y220C]; assay: Activation of p53 Y220C mutant in human NUGC3 cells assessed as change in TP73 mRNA level at 60 uM after 18 hrs by RT-PCR method relative to control; method in brief: as §1
[8] = system: Cellular tumor antigen p53 (Homo sapiens), P04637 [Y220C]; assay: Activation of p53 Y220C mutant in human NUGC3 cells assessed as change in CDC25A mRNA level at 60 uM after 18 hrs by RT-PCR method relative to control; method in brief: as §2
[9] = target: T1, Cellular tumor antigen p53; assay: Activation of p53 in human NUGC4 cells assessed as change in TP53AIP1 mRNA level at 60 uM after 18 hrs by RT-PCR method relative to control; conditions: read-out: FC
[10] = system: Cellular tumor antigen p53 (Homo sapiens), P04637 [Y220C]; assay: Activation of p53 Y220C mutant in human NUGC3 cells assessed as change in EGFR mRNA level at 60 uM after 18 hrs by RT-PCR method relative to control; method in brief: as §2
[11] = target: T1, Cellular tumor antigen p53; assay: Activation of p53 in human NUGC4 cells assessed as change in MLH1 mRNA level at 60 uM after 18 hrs by RT-PCR method relative to control; conditions: read-out: FC
Method in brief: (§3)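 p53 signaling qPCR array of 84 p53-pathway genes. Cells were treated in 6-well plates for 18 h with 0.5% DMSO in compound and control samples. Total RNA was extracted and fold-changes were obtained by the ΔΔCt method against untreated control, with β2-microglobulin (B2M) as housekeeping gene. Two independent biological replicates per cell line.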

[12] = system: Cellular tumor antigen p53 (Homo sapiens), P04637 [Y220C]; assay: Activation of p53 Y220C mutant in human NUGC3 cells assessed as change in MSH2 mRNA level at 60 uM after 18 hrs by RT-PCR method relative to control; method in brief: as §1
[13] = target: T1, Cellular tumor antigen p53; assay: Activation of p53 in human NUGC4 cells assessed as change in ATR mRNA level at 60 uM after 18 hrs by RT-PCR method relative to control; conditions: read-out: FC; method in brief: as §1
[14] = system: Cellular tumor antigen p53 (Homo sapiens), P04637 [Y220C]; assay: Activation of p53 Y220C mutant in human NUGC3 cells assessed as change in SIRT1 mRNA level at 60 uM after 18 hrs by RT-PCR method relative to control; method in brief: as §1
[15] = target: T1, Cellular tumor antigen p53; assay: Activation of p53 in human NUGC4 cells assessed as change in PTTG1 mRNA level at 60 uM after 18 hrs by RT-PCR method relative to control; conditions: read-out: FC
[16] = target: T1, Cellular tumor antigen p53; assay: Activation of p53 in human NUGC4 cells assessed as change in F0X03 mRNA level at 60 uM after 18 hrs by RT-PCR method relative to control; conditions: read-out: FC; method in brief: as §3
[17] = system: Cellular tumor antigen p53 (Homo sapiens), P04637 [Y220C]; assay: Activation of p53 Y220C mutant in human NUGC3 cells assessed as change in MLH1 mRNA level at 60 uM after 18 hrs by RT-PCR method relative to control; method in brief: as §1
[18] = system: Cellular tumor antigen p53 (Homo sapiens), P04637 [Y220C]; assay: Activation of p53 Y220C mutant in human NUGC3 cells assessed as change in SESN2 mRNA level at 60 uM after 18 hrs by RT-PCR method relative to control; method in brief: as §1
[19] = system: Cellular tumor antigen p53 (Homo sapiens), P04637 [Y220C]; assay: Activation of p53 Y220C mutant in human NUGC3 cells assessed as change in FADD mRNA level at 60 uM after 18 hrs by RT-PCR method relative to control; method in brief: as §2
[20] = system: Cellular tumor antigen p53 (Homo sapiens), P04637 [Y220C]; assay: Activation of p53 Y220C mutant in human NUGC3 cells assessed as change in TP53 mRNA level at 60 uM after 18 hrs by RT-PCR method relative to control; method in brief: as §1
[21] = target: T1, Cellular tumor antigen p53; assay: Activation of p53 in human NUGC4 cells assessed as change in TNFRSF10B mRNA level at 60 uM after 18 hrs by RT-PCR method relative to control; conditions: read-out: FC
[22] = system: Cellular tumor antigen p53 (Homo sapiens), P04637 [Y220C]; assay: Activation of p53 Y220C mutant in human NUGC3 cells assessed as change in JUN mRNA level at 60 uM after 18 hrs by RT-PCR method relative to control; method in brief: as §1
[23] = target: T1, Cellular tumor antigen p53; assay: Activation of p53 in human NUGC4 cells assessed as change in CDKN2A mRNA level at 60 uM after 18 hrs by RT-PCR method relative to control; conditions: read-out: FC; method in brief: as §3
[24] = system: Cellular tumor antigen p53 (Homo sapiens), P04637 [Y220C]; assay: Activation of p53 Y220C mutant in human NUGC3 cells assessed as change in BCL2A1 mRNA level at 60 uM after 18 hrs by RT-PCR method relative to control; method in brief: as §2
[25] = target: T1, Cellular tumor antigen p53; assay: Activation of p53 in human NUGC4 cells assessed as change in CDKN1A mRNA level at 60 uM after 18 hrs by RT-PCR method relative to control; conditions: read-out: FC; method in brief: as §3
[26] = system: Cellular tumor antigen p53 (Homo sapiens), P04637 [Y220C]; assay: Activation of p53 Y220C mutant in human NUGC3 cells assessed as change in E2F3 mRNA level at 60 uM after 18 hrs by RT-PCR method relative to control; method in brief: as §2
[27] = target: T1, Cellular tumor antigen p53; assay: Activation of p53 in human NUGC4 cells assessed as change in KRAS mRNA level at 60 uM after 18 hrs by RT-PCR method relative to control; conditions: read-out: FC; method in brief: as §3
[28] = target: T1, Cellular tumor antigen p53; assay: Activation of p53 in human NUGC4 cells assessed as change in TNFRSF10D mRNA level at 60 uM after 18 hrs by RT-PCR method relative to control; conditions: read-out: FC
[29] = system: Cellular tumor antigen p53 (Homo sapiens), P04637 [Y220C]; assay: Activation of p53 Y220C mutant in human NUGC3 cells assessed as change in BAI1 mRNA level at 60 uM after 18 hrs by RT-PCR method relative to control; method in brief: as §2

With `CCNC(=O)c1c(O)c(I)c(-n2cccc2)c2sc(N(CC)CC)nc12` the fold change (FC) [1] was 1.4, the fold change (FC) [2] was 3.1 and the fold change (FC) [3] was 1.7. For the same molecule, the fold induction at 60 µM [4] was 0.8, the fold induction at 60 µM [5] was 0.7 and the fold induction at 60 µM [6] was 1.3. The fold change (FC) [7] was 1.2, the fold change (FC) [8] was 0.6 and the fold induction at 60 µM [9] was 1. It also gave a fold change (FC) [10] of 1, a fold induction at 60 µM [11] of 1 and a fold change (FC) [12] of 5.3. For the same molecule, the fold induction at 60 µM [13] was 0.9, the fold change (FC) [14] was 1.7 and the fold induction at 60 µM [15] was 0.9. For the same molecule, the fold induction at 60 µM [16] was 0.8, the fold change (FC) [17] was 5.4 and the fold change (FC) [18] was 0.7. For the same molecule, the fold change (FC) [19] was 0.4, the fold change (FC) [20] was 0.7 and the fold induction at 60 µM [21] was 1.2. It also gave a fold change (FC) [22] of 0.9, a fold induction at 60 µM [23] of 0.5 to 1 and a fold change (FC) [24] of 3.9. For the same molecule, the fold induction at 60 µM [25] was 1.3, the fold change (FC) [26] was 1.3 and the fold induction at 60 µM [27] was 0.9. It also gave a fold induction at 60 µM [28] of 1 and a fold change (FC) [29] of 1.5.

From ChEMBL document CHEMBL4152234, “Aminobenzothiazole derivatives stabilize the thermolabile p53 cancer mutant Y220C and show anticancer activity in p53-Y220C cell lines” (Eur J Med Chem, 2018)
